Source: ChEMBL document CHEMBL1255303, “In vitro and in vivo antifungal activities of T-2307, a novel arylamidine” (2008)
Converted amounts (≈) assume the structure as drawn. The source made the active and inactive calls. No cut-off for these calls is given here. Starred links: 1 amine or outer side, 2 acyl side, 3 side chain; linkers in the order of their positions; H or OH if unused. Positions of bridges follow the written chain, without caps; N, C: chain ends. Non-standard residues stand in square brackets, D forms with d. Residues, ends and D or L forms follow the SMILES beside them. *: point of attachment. hTyr(3S-OH,4S-OH,3'-OSO3H) = N[C@H](C(=O)O)[C@H](O)[C@@H](O)c1ccc(O)c(OS(=O)(=O)O)c1; Orn(4R-OH,5R-OH) = O=C([C@H](C[C@@H](O)[C@@H](O)N[*:3])N[*:1])[*:2]; Pro(3S-OH,4S-Me) = C[C@H]1CN[C@H](C(=O)O)[C@H]1O; X1 = CCCCCOc1ccc(-c2cc(-c3ccc(C(=O)*)cc3)no2)cc1; Gln(3R-OH) = NC(=O)C[C@@H](O)[C@H](N)C(=O)O; Hyp = O=C(O)[C@@H]1C[C@@H](O)CN1

Assays:
Nakaseomyces glabratus [1] = assay: Antifungal activity against Candida glabrata ATCC 90030 after 48 hrs by broth microdilution method; assay type: functional; settings: ATCC 90030, 48 h
In short: (§1)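 CLSI M27-A2 (yeasts) / M38-A (moulds) broth microdilution in RPMI 1640 buffered to pH 7.0 with 0.165 M MOPS. Malassezia furfur got the same medium supplemented with glucose, bile salts, glycerol, glycerol monostearate and Tween 20. Final inoculum 0.65 × 10^3–2.5 × 10^3 CFU/ml for yeasts and 0.87 × 10^4–3.8 × 10^4 CFU/ml for filamentous fungi. Incubation at 35°C except M. racemosus and F. solani, which were held at 30°C.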

[2] = tested on: Meyerozyma guilliermondii; assay: Antifungal activity against Candida guilliermondii IFO 10279 after 48 hrs by broth microdilution method; assay type: functional; settings: IFO 10279, 48 h; in short: as §1
Candida parapsilosis [3] = assay: Antifungal activity against Candida parapsilosis NBRC 10219 after 48 hrs by broth microdilution method; assay type: functional; settings: Lodderomyces parapsilosis, NBRC 10219, 48 h
In short: (§2)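 CLSI M27-A2 (yeasts) or M38-A (A. fumigatus) broth microdilution in RPMI 1640 buffered to pH 7.0 with 0.165 M MOPS. Final inocula were 0.65–2.5 × 10^3 CFU/ml for yeasts and 0.87–3.8 × 10^4 CFU/ml for filamentous fungi. Incubation was at 35°C for about 48 h (72 h for C. neoformans). MIC was the lowest concentration giving a prominent (~50%) turbidity drop versus growth control; amphotericin B required complete inhibition.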

Candida tropicalis = assay: Antifungal activity against Candida tropicalis IFO 1400 after 48 hrs by broth microdilution method; assay type: functional; settings: IFO 1400, 48 h; in short: as §1
Cryptococcus neoformans [4] = assay: Antifungal activity against Cryptococcus neoformans ATCC 90112 after 72 hrs by broth microdilution method; assay type: functional; settings: ATCC 90112, 72 h; in short: as §2
Cryptococcus neoformans [5] = assay: Antifungal activity against Cryptococcus neoformans TIMM 0354 after 72 hrs by broth microdilution method; assay type: functional; settings: TIMM 0354, 72 h; in short: as §2
Aspergillus fumigatus [6] = assay: Antifungal activity against Aspergillus fumigatus ATCC 16424 after 48 hrs by broth microdilution method; assay type: functional; settings: ATCC 16424, 48 h; in short: as §2
Aspergillus niger = assay: Antifungal activity against Aspergillus niger NBRC 33023 after 48 hrs by broth microdilution method; assay type: functional; settings: NBRC 33023, 48 h; in short: as §1
Aspergillus terreus = assay: Antifungal activity against Aspergillus terreus NBRC 33026 after 48 hrs by broth microdilution method; assay type: functional; settings: NBRC 33026, 48 h; in short: as §1
Scedosporium boydii = assay: Antifungal activity against Pseudallescheria boydii NBRC 32229 after 72 hrs by broth microdilution method; assay type: functional; settings: NBRC 32229, 72 h; in short: as §1
Rhizopus arrhizus = assay: Antifungal activity against Rhizopus oryzae NBRC 31005 after 24 hrs by broth microdilution method; assay type: functional; settings: NBRC 31005, 24 h; in short: as §1
Lichtheimia corymbifera = assay: Antifungal activity against Absidia corymbifera NBRC 4009 after 24 hrs by broth microdilution method; assay type: functional; settings: NBRC 4009, 24 h; in short: as §1
Trichophyton rubrum = assay: Antifungal activity against Trichophyton rubrum NBRC 5467 after 72 hrs by broth microdilution method; assay type: functional; settings: NBRC 5467, 72 h; in short: as §1
Candida albicans [7] = assay: Antifungal activity against Candida albicans ATCC 96901 after 47 hrs by broth microdilution method; assay type: functional; settings: ATCC 96901, 47 h
In short: (§3)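 Fluconazole-resistant or susceptible-dose-dependent ATCC C. albicans strains were tested by CLSI M27-A2 broth microdilution in RPMI 1640–0.165 M MOPS, pH 7.0, with a final inoculum of 1.1–1.5 × 10^3 CFU/ml at 35°C for about 47 h. MIC was the lowest concentration with a prominent (~50%) turbidity decrease relative to growth control; amphotericin B was read at complete inhibition.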

Candida albicans [8] = assay: Antifungal activity against Candida albicans ATCC MYA-573 after 47 hrs by broth microdilution method; assay type: functional; settings: ATCC MYA-573, 47 h; in short: as §3
Candida albicans [9] = assay: Antifungal activity against Candida albicans ATCC MYA-574 after 47 hrs by broth microdilution method; assay type: functional; settings: ATCC MYA-574, 47 h
In short: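 Fluconazole-resistant or susceptible-dose-dependent C. albicans ATCC strains were tested by broth microdilution in RPMI 1640-MOPS. Inoculum was 1.1 × 10^3–1.5 × 10^3 CFU/ml, with incubation at 35°C for about 47 h. Yeast MIC was read as about 50% turbidity decrease relative to growth control, except amphotericin B, read at complete inhibition.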

Candida albicans [10] = assay: Antifungal activity against Candida albicans ATCC MYA-575 after 47 hrs by broth microdilution method; assay type: functional; settings: ATCC MYA-575, 47 h; in short: as §3
Candida albicans [11] = assay: Antifungal activity against Candida albicans ATCC MYA-1003 after 47 hrs by broth microdilution method; assay type: functional; settings: ATCC MYA-1003, 47 h; in short: as §3
Nakaseomyces glabratus [12] = assay: Antifungal activity against Candida glabrata clinical isolates after 48 hrs by broth microdilution method; assay type: functional
In short: (§4)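 Clinical isolates from Japanese hospitals or culture collections were tested by broth microdilution in RPMI 1640-MOPS. Inoculum was 0.57 × 10^3–2.5 × 10^3 CFU/ml for yeasts and 0.4 × 10^4–3.3 × 10^4 CFU/ml for filamentous fungi. Incubation was at 35°C for about 48 h, or 72 h where footnoted. Results were summarised as MIC range, MIC50 and MIC90.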

Candida parapsilosis [13] = assay: Antifungal activity against Candida parapsilosis clinical isolates after 48 hrs by broth microdilution method; assay type: functional; settings: Lodderomyces parapsilosis
In short: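 Japanese hospital Candida isolates were tested by CLSI M27-A2 broth microdilution in RPMI 1640–MOPS, pH 7.0, with inocula of 0.57–2.5 × 10^3 CFU/ml at 35°C for about 48 h. Inocula came from 24-h potato dextrose agar cultures. MIC was the lowest concentration with about 50% turbidity reduction versus growth control (complete inhibition for amphotericin B). Range, MIC50 and MIC90 were reported.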

Cryptococcus neoformans [14] = assay: Antifungal activity against Cryptococcus neoformans clinical isolates after 72 hrs by broth microdilution method; assay type: functional; in short: as §4
Aspergillus fumigatus [15] = assay: Antifungal activity against Aspergillus fumigatus IFM 46895 infected ICR mouse assessed as delay in mortality of mouse at 1 mg/kg after 6 days; assay type: functional, organism-based; parameters: dose 1 mg/kg
In short: (§5)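 Male ICR mice, 4 weeks old and SPF, were made neutropenic with intraperitoneal cyclophosphamide. The schedule was 200 mg/kg on day −3 (day −4 for Cryptococcus) plus 100 mg/kg on day +1. Infection was by tail-vein injection of 0.2 ml suspension: C. albicans 3.0 × 10^4, C. neoformans 9.1 × 10^4, A. fumigatus conidia 8.4 × 10^4 CFU/mouse. Drugs were given subcutaneously once daily for 7 days from 2 h post-infection; controls received saline. Groups had 8–10 mice.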

Candida albicans [16] = assay: Antifungal activity against Candida albicans TIMM 1623 infected ICR mouse after 6 days; assay type: functional; settings: TIMM 1623, 144 h; in short: as §5

CCCCCOc1ccc(-c2cc(-c3ccc(C(=O)N[C@H]4C[C@@H](O)[C@@H](O)NC(=O)[C@@H]5[C@@H](O)[C@@H](C)CN5C(=O)[C@H]([C@H](O)CC(N)=O)NC(=O)[C@H]([C@H](O)[C@@H](O)c5ccc(O)c(OS(=O)(=O)O)c5)NC(=O)[C@@H]5C[C@@H](O)CN5C(=O)[C@H]([C@@H](C)O)NC4=O)cc3)no2)cc1 [MICAFUNGIN] (X1-[Orn(4R-OH,5R-OH)]T[Hyp][hTyr(3S-OH,4S-OH,3'-OSO3H)][Gln(3R-OH)][Pro(3S-OH,4S-Me)]; lactam 1-C)
MFC (Nakaseomyces glabratus [1]): 0.0313 µg/mL (≈ 0.0246 µM) | MIC (Nakaseomyces glabratus [1]): 0.0313 µg/mL (≈ 0.0246 µM) | MFC [2]: 8 µg/mL (≈ 6.3 µM) | MIC [2]: 0.5 µg/mL (≈ 0.394 µM) | MFC (Candida parapsilosis [3]): > 32 µg/mL | MIC (Candida parapsilosis [3]): 2 µg/mL (≈ 1.57 µM) | MFC (Candida tropicalis): > 64 µg/mL | MIC (Candida tropicalis): 0.0625 µg/mL (≈ 0.0492 µM) | MFC (Cryptococcus neoformans [4]): > 64 µg/mL | MIC (Cryptococcus neoformans [4]): > 64 µg/mL | MFC (Cryptococcus neoformans [5]): > 64 µg/mL | MIC (Cryptococcus neoformans [5]): > 64 µg/mL | MFC (Aspergillus fumigatus [6]): > 64 µg/mL | MIC (Aspergillus fumigatus [6]): 0.0313 µg/mL (≈ 0.0246 µM) | MFC (Aspergillus niger): > 64 µg/mL | MIC (Aspergillus niger): 0.0313 µg/mL (≈ 0.0246 µM) | MFC (Aspergillus terreus): > 64 µg/mL | MIC (Aspergillus terreus): 0.0313 µg/mL (≈ 0.0246 µM) | MFC (Scedosporium boydii): > 64 µg/mL | MIC (Scedosporium boydii): 0.5 µg/mL (≈ 0.394 µM) | MFC (Rhizopus arrhizus): > 64 µg/mL | MIC (Rhizopus arrhizus): > 64 µg/mL | MFC (Lichtheimia corymbifera): > 64 µg/mL | MIC (Lichtheimia corymbifera): 32 µg/mL (≈ 25.2 µM) | MFC (Trichophyton rubrum): > 64 µg/mL | MIC (Trichophyton rubrum): 0.0313 µg/mL (≈ 0.0246 µM) | MIC (Candida albicans [7]): 0.125 µg/mL (≈ 0.0984 µM) | MIC (Candida albicans [8]): 0.0625 µg/mL (≈ 0.0492 µM) | MIC (Candida albicans [9]): 0.0625 µg/mL (≈ 0.0492 µM) | MIC (Candida albicans [10]): 0.125 µg/mL (≈ 0.0984 µM) | MIC (Candida albicans [11]): 0.125 µg/mL (≈ 0.0984 µM) | MIC50 (Nakaseomyces glabratus [12]): 0.0625 µg/mL (≈ 0.0492 µM) | MIC90 (Nakaseomyces glabratus [12]): 0.0625 µg/mL (≈ 0.0492 µM) | MIC50 (Candida parapsilosis [13]): 2 µg/mL (≈ 1.57 µM) | MIC90 (Candida parapsilosis [13]): 4 µg/mL (≈ 3.15 µM) | MIC (Cryptococcus neoformans [14]): > 64 µg/mL | MIC50 (Cryptococcus neoformans [14]): > 64 µg/mL | MIC90 (Cryptococcus neoformans [14]): > 64 µg/mL | Activity (Aspergillus fumigatus [15]): Active | ED50 (Candida albicans [16]): 0.182 mg/kg
